In ChEMBL document CHEMBL2169854, “New insight into the central benzodiazepine receptor-ligand interactions: design, synthesis, biological evaluation, and molecular modeling of 3-substituted 6-phenyl-4H-imidazo[1,5-a][1,4]benzodiazepines and related compounds” (J Med Chem, 2011):
Activity calls are given as the source filed them. The rule behind the calls is not given here.

Species: Rattus norvegicus
Assay: Agonist activity at central benzodiazepine receptor in Sprague-Dawley rat cerebrocortical synaptoneurosomes assessed as increase in GABA-induced [36]chloride ion flow after 10 seconds by beta liquid scintillation counting
Assay type: functional
How it was run: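 Cerebral cortex from male Sprague-Dawley rats was homogenised and filtered, and synaptoneurosomes were washed in HEPES pH 7 buffer (145 mM NaCl, 5 mM KCl, 5 mM MgCl2, 1 mM CaCl2, 10 mM glucose). Aliquots of 1.5–2 mg protein were preincubated 10 min at 30 C. Drug was added with 0.2 μCi 36Cl−, uptake was stopped at 10 s, and filter-bound radioactivity was counted by scintillation.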

CCOC(=O)c1ncn2c1CN=C(c1ccc(F)cc1)c1cc(F)ccc1-2
Activity: Active
